Laboratory results: ChEMBL document CHEMBL4004831, “Naphthalene diimide-polyamine hybrids as antiproliferative agents: Focus on the architecture of the polyamine chains” (Eur J Med Chem, 2017)

Tests used:
[1] = organism: Homo sapiens; test: Stabilization of 5'Dabcyl/3'FAM labeled human telomeric sequence G-quadruplex DNA assessed as increase in melting temperature at 2.5 uM pretreated for 5 mins at 30 degreeC followed by 5 mins incubation at 95 degreeC by fluorescence assay
Method in brief: (§1)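 FRET melting in LiP buffer (10 mM LiOH, 50 mM KCl, pH 7.0 with H3PO4), ex 488 nm, em 520 nm. Samples were held 5 min at 30 °C, heated at 1 °C/min to 95 °C, held 5 min, then re-annealed. Tm came from first derivatives; ΔTm = shift with ligand at 2.5; at least three runs.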

[2] = Stabilization of 5'Dabcyl/3'FAM labeled duplex DNA (unknown origin) assessed as increase in melting temperature at 2.5 uM pretreated for 5 mins at 30 degreeC followed by 5 mins incubation at 95 degreeC by fluorescence assay; method in brief: as §1
[3] = tested on: CCRF-CEM; test: Growth inhibition of human CCRF-CEM cells incubated for 48 hrs by sulforhodamine B assay; format: functional
[4] = tested on: HL-60; test: Growth inhibition of human HL60 cells incubated for 48 hrs by sulforhodamine B assay; format: functional; settings: HL-60, 48 h
[5] = tested on: K562; test: Growth inhibition of human K562 cells incubated for 48 hrs by sulforhodamine B assay; format: functional; settings: K562, 48 h
[6] = tested on: RPMI-8226; test: Growth inhibition of human RPMI8226 cells incubated for 48 hrs by sulforhodamine B assay; format: functional; settings: RPMI-8226, 48 h
[7] = tested on: SR; test: Growth inhibition of human SR cells incubated for 48 hrs by sulforhodamine B assay; format: functional
[8] = tested on: A549; test: Growth inhibition of human A549/ATCC cells incubated for 48 hrs by sulforhodamine B assay; format: functional; settings: A549, 48 h
[9] = tested on: HOP-92; test: Growth inhibition of human HOP92 cells incubated for 48 hrs by sulforhodamine B assay; format: functional; settings: HOP-92, 48 h
[10] = tested on: NCI-H226; test: Growth inhibition of human NCI-H226 cells incubated for 48 hrs by sulforhodamine B assay; format: functional; settings: NCI-H226, 48 h
[11] = tested on: HCC 2998; test: Growth inhibition of human HCC2998 cells incubated for 48 hrs by sulforhodamine B assay; format: functional; settings: HCC 2998, 48 h
[12] = tested on: HCT-116; test: Growth inhibition of human HCT116 cells incubated for 48 hrs by sulforhodamine B assay; format: functional; settings: HCT-116, 48 h
[13] = tested on: HT-29; test: Growth inhibition of human HT-29 cells incubated for 48 hrs by sulforhodamine B assay; format: functional; settings: HT-29, 48 h
[14] = tested on: KM12; test: Growth inhibition of human KM12 cells incubated for 48 hrs by sulforhodamine B assay; format: functional; settings: KM12, 48 h
[15] = tested on: SW-620; test: Growth inhibition of human SW620 cells incubated for 48 hrs by sulforhodamine B assay; format: functional; settings: SW-620, 48 h
[16] = tested on: SF-295; test: Growth inhibition of human SF295 cells incubated for 48 hrs by sulforhodamine B assay; format: functional; settings: SF-295, 48 h
[17] = tested on: SF-539; test: Growth inhibition of human SF539 cells incubated for 48 hrs by sulforhodamine B assay; format: functional; settings: SF-539, 48 h
[18] = tested on: SNB-19; test: Growth inhibition of human SNB19 cells incubated for 48 hrs by sulforhodamine B assay; format: functional; settings: SNB-19, 48 h
[19] = tested on: SNB-75; test: Growth inhibition of human SNB75 cells incubated for 48 hrs by sulforhodamine B assay; format: functional; settings: SNB-75, 48 h
[20] = tested on: LOX IMVI; test: Growth inhibition of human LOXIMVI cells incubated for 48 hrs by sulforhodamine B assay; format: functional
[21] = tested on: Malme-3M; test: Growth inhibition of human MALME-3M cells incubated for 48 hrs by sulforhodamine B assay; format: functional
[22] = tested on: M14; test: Growth inhibition of human M14 cells incubated for 48 hrs by sulforhodamine B assay; format: functional; settings: M14, 48 h
[23] = tested on: MDA-MB-435; test: Growth inhibition of human MDA-MB-435 cells incubated for 48 hrs by sulforhodamine B assay; format: functional; settings: MDA-MB-435, 48 h
[24] = tested on: SK-MEL-2; test: Growth inhibition of human SK-MEL-2 cells incubated for 48 hrs by sulforhodamine B assay; format: functional; settings: SK-MEL-2, 48 h
[25] = tested on: SK-MEL-28; test: Growth inhibition of human SK-MEL-28 cells incubated for 48 hrs by sulforhodamine B assay; format: functional; settings: SK-MEL-28, 48 h
[26] = tested on: SK-MEL-5; test: Growth inhibition of human SK-MEL-5 cells incubated for 48 hrs by sulforhodamine B assay; format: functional; settings: SK-MEL-5, 48 h
[27] = tested on: UACC-62; test: Growth inhibition of human UACC62 cells incubated for 48 hrs by sulforhodamine B assay; format: functional; settings: UACC-62, 48 h
[28] = tested on: IGROV-1; test: Growth inhibition of human IGROV1 cells incubated for 48 hrs by sulforhodamine B assay; format: functional; settings: IGROV-1, 48 h
[29] = tested on: OVCAR-3; test: Growth inhibition of human OVCAR3 cells incubated for 48 hrs by sulforhodamine B assay; format: functional; settings: OVCAR-3, 48 h
[30] = tested on: OVCAR-4; test: Growth inhibition of human OVCAR4 cells incubated for 48 hrs by sulforhodamine B assay; format: functional; settings: OVCAR-4, 48 h
[31] = tested on: OVCAR-5; test: Growth inhibition of human OVCAR5 cells incubated for 48 hrs by sulforhodamine B assay; format: functional; settings: OVCAR-5, 48 h
[32] = tested on: OVCAR-8; test: Growth inhibition of human OVCAR8 cells incubated for 48 hrs by sulforhodamine B assay; format: functional; settings: OVCAR-8, 48 h
[33] = tested on: NCI/ADR-RES; test: Growth inhibition of human NCI-ADR-RES cells incubated for 48 hrs by sulforhodamine B assay; format: functional
[34] = tested on: A498; test: Growth inhibition of human A498 cells incubated for 48 hrs by sulforhodamine B assay; format: functional; settings: A498, 48 h
[35] = tested on: ACHN; test: Growth inhibition of human ACHN cells incubated for 48 hrs by sulforhodamine B assay; format: functional
[36] = tested on: RXF 393; test: Growth inhibition of human RXF393 cells incubated for 48 hrs by sulforhodamine B assay; format: functional; settings: RXF 393, 48 h
[37] = tested on: SN12C; test: Growth inhibition of human SN12C cells incubated for 48 hrs by sulforhodamine B assay; format: functional
[38] = tested on: UO-31; test: Growth inhibition of human UO31 cells incubated for 48 hrs by sulforhodamine B assay; format: functional; settings: UO-31, 48 h
[39] = tested on: PC-3; test: Growth inhibition of human PC3 cells incubated for 48 hrs by sulforhodamine B assay; format: functional; settings: PC-3, 48 h
[40] = tested on: DU-145; test: Growth inhibition of human DU145 cells incubated for 48 hrs by sulforhodamine B assay; format: functional; settings: DU-145, 48 h
[41] = tested on: MCF7; test: Growth inhibition of human MCF7 cells incubated for 48 hrs by sulforhodamine B assay; format: functional; settings: MCF7, 48 h
[42] = tested on: MDA-MB-231; test: Growth inhibition of human MDA-MB-231 cells incubated for 48 hrs by sulforhodamine B assay; format: functional; settings: MDA-MB-231, 48 h
[43] = tested on: Hs-578T; test: Growth inhibition of human Hs 578T cells incubated for 48 hrs by sulforhodamine B assay; format: functional
[44] = tested on: MDA-MB-468; test: Growth inhibition of human MDA-MB-468 cells incubated for 48 hrs by sulforhodamine B assay; format: functional; settings: MDA-MB-468, 48 h

## CNCCCNCCCN1C(=O)c2ccc3c4c(ccc(c24)C1=O)C(=O)N(CCCNCc1ccccc1OC)C3=O
[1]
  ΔTm: 18 °C
[2]
  ΔTm: 9.5 °C
[3]
  GI50: 465 nM
[4]
  GI50: 2000 nM
[5]
  GI50: 408 nM
[6]
  GI50: 1640 nM
[7]
  GI50: 270 nM
[8]
  GI50: 577 nM
[9]
  GI50: 2130 nM
[10]
  GI50: 1420 nM
[11]
  GI50: 1930 nM
[12]
  GI50: 270 nM
[13]
  GI50: 381 nM
[14]
  GI50: 1180 nM
[15]
  GI50: 365 nM
[16]
  GI50: 894 nM
[17]
  GI50: 782 nM
[18]
  GI50: 1680 nM
[19]
  GI50: 1110 nM
[20]
  GI50: 1520 nM
[21]
  GI50: 633 nM
[22]
  GI50: 1320 nM
[23]
  GI50: 1070 nM
[24]
  GI50: 1750 nM
[25]
  GI50: 1010 nM
[26]
  GI50: 1100 nM
[27]
  GI50: 1520 nM
[28]
  GI50: 1450 nM
[29]
  GI50: 1370 nM
[30]
  GI50: 641 nM
[31]
  GI50: 1250 nM
[32]
  GI50: 797 nM
[33]
  GI50: 12100 nM
[34]
  GI50: 1540 nM
[35]
  GI50: 500 nM
[36]
  GI50: 1890 nM
[37]
  GI50: 1460 nM
[38]
  GI50: 5880 nM
[39]
  GI50: 1600 nM
[40]
  GI50: 1050 nM
[41]
  GI50: 512 nM
[42]
  GI50: 2900 nM
[43]
  GI50: 3020 nM
[44]
  GI50: 1000 nM

## COc1ccccc1CNCCCN1C(=O)c2ccc3c4c(ccc(c24)C1=O)C(=O)N(CCCN)C3=O
[1]
  ΔTm: 1.4 °C
[2]
  ΔTm: 6.7 °C
[3]
  GI50: 433 nM
[4]
  GI50: 1560 nM
[5]
  GI50: 1090 nM
[6]
  GI50: 1110 nM
[7]
  GI50: 167 nM
[8]
  GI50: 1760 nM
[9]
  GI50: 2100 nM
[10]
  GI50: 1780 nM
[11]
  GI50: 1860 nM
[12]
  GI50: 394 nM
[13]
  GI50: 1310 nM
[14]
  GI50: 1620 nM
[15]
  GI50: 442 nM
[16]
  GI50: 1430 nM
[17]
  GI50: 1300 nM
[18]
  GI50: 1510 nM
[19]
  GI50: 1580 nM
[20]
  GI50: 526 nM
[21]
  GI50: 366 nM
[22]
  GI50: 1060 nM
[23]
  GI50: 196 nM
[24]
  GI50: 1440 nM
[25]
  GI50: 1730 nM
[26]
  GI50: 246 nM
[27]
  GI50: 369 nM
[28]
  GI50: 1000 nM
[29]
  GI50: 301 nM
[30]
  GI50: 257 nM
[31]
  GI50: 1950 nM
[32]
  GI50: 421 nM
[33]
  GI50: 2900 nM
[34]
  GI50: 1540 nM
[35]
  GI50: 1660 nM
[36]
  GI50: 377 nM
[37]
  GI50: 1170 nM
[38]
  GI50: 1500 nM
[39]
  GI50: 1660 nM
[40]
  GI50: 1380 nM
[41]
  GI50: 302 nM
[42]
  GI50: 1590 nM
[43]
  GI50: 1740 nM
[44]
  GI50: 406 nM

## COc1ccccc1CNCCCN1C(=O)c2ccc3c4c(ccc(c24)C1=O)C(=O)N(CCCNCCCCNCCCN)C3=O
[1]
  ΔTm: 21.4 °C
[2]
  ΔTm: 6.7 °C
[3]
  GI50: 425 nM
[4]
  GI50: 438 nM
[5]
  GI50: 301 nM
[6]
  GI50: 626 nM
[7]
  GI50: 325 nM
[8]
  GI50: 581 nM
[9]
  GI50: 687 nM
[10]
  GI50: 928 nM
[11]
  GI50: 296 nM
[12]
  GI50: 315 nM
[13]
  GI50: 309 nM
[14]
  GI50: 340 nM
[15]
  GI50: 262 nM
[16]
  GI50: 1080 nM
[17]
  GI50: 426 nM
[18]
  GI50: 579 nM
[19]
  GI50: 752 nM
[20]
  GI50: 300 nM
[21]
  GI50: 241 nM
[22]
  GI50: 645 nM
[23]
  GI50: 213 nM
[24]
  GI50: 229 nM
[25]
  GI50: 390 nM
[26]
  GI50: 156 nM
[27]
  GI50: 364 nM
[28]
  GI50: 360 nM
[29]
  GI50: 262 nM
[30]
  GI50: 160 nM
[31]
  GI50: 2030 nM
[32]
  GI50: 288 nM
[33]
  GI50: 2040 nM
[34]
  GI50: 1340 nM
[35]
  GI50: 747 nM
[36]
  GI50: 324 nM
[37]
  GI50: 319 nM
[38]
  GI50: 2680 nM
[39]
  GI50: 564 nM
[40]
  GI50: 693 nM
[41]
  GI50: 200 nM
[42]
  GI50: 435 nM
[43]
  GI50: 1360 nM
[44]
  GI50: 133 nM
